Data on 18 compounds can be found in ChEMBL document CHEMBL3108700, “Designing anti-inflammatory drugs from parasitic worms: a synthetic small molecule analogue of the Acanthocheilonema viteae product ES-62 prevents development of collagen-induced arthritis” (J Med Chem, 2013).

Assay [1] has as its target T1, Toll-like receptor 4 (Mus musculus) (UniProt Q9QUK6).
T1 sequence (whole entry): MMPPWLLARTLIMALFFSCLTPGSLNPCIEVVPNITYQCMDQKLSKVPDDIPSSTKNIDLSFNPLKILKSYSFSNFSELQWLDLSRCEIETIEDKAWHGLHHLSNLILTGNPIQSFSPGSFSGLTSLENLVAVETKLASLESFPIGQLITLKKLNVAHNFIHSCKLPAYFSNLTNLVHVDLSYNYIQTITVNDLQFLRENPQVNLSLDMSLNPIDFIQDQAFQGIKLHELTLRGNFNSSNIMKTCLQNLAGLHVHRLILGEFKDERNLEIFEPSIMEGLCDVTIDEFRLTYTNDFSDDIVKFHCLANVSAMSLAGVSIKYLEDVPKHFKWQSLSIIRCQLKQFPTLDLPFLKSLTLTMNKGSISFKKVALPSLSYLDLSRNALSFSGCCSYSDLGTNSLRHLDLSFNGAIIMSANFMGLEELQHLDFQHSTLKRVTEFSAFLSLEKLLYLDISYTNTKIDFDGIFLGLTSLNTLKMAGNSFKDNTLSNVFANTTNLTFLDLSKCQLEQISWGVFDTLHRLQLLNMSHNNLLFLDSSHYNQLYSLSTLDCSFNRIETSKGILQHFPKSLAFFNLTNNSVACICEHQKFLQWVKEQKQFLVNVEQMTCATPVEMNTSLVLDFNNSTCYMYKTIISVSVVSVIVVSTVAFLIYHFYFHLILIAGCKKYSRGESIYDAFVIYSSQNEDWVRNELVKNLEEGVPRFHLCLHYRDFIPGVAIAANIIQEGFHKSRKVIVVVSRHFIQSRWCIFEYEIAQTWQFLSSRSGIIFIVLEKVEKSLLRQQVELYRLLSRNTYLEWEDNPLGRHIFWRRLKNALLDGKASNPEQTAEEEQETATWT
As to the kind of experiment: Inhibition of TLR4 in BALB/c mouse BMDM assessed as downregulation of LPS-stimulated IL-12p40 level at 5 ug/ml preincubated for 18 hrs followed by LPS challenge measured after 24 hrs by ELISA relative to control. The essentials:
(§1)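 BALB/c male bone marrow macrophages were differentiated 7 days with L929 supernatant (≥99% CD11b+/F4/80+). Cells were plated at 2 × 10^5/well in triplicate, rested overnight, and given compounds at 5 μg/mL for 18 h. They were then stimulated with 100 ng/mL S. minnesota LPS, 10 ng/mL Pam3CSK4 (BLP) or 0.01 μM CpG for 24 h. Supernatant IL-12p40 and IL-6 were measured by ELISA (sensitivity 16 pg/mL).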

Assay [2] has as its target T2, TLR2/TLR6 (Mus musculus) (UniProt Q9QUN7+Q9EPW9). As to the kind of experiment: Inhibition of TLR2/6 in BALB/c mouse BMDM assessed as downregulation of BLP-stimulated IL-6 level at 5 ug/ml preincubated for 18 hrs followed by BLP challenge measured after 24 hrs by ELISA relative to control. Format: protein-complex assay. In outline: as §1
Assay [3] addresses T2, TLR2/TLR6 (Mus musculus). As to the kind of experiment: Inhibition of TLR2/6 in BALB/c mouse BMDM assessed as downregulation of BLP-stimulated IL-12p40 level at 5 ug/ml preincubated for 18 hrs followed by BLP challenge measured after 24 hrs by ELISA relative to control. Format: protein-complex assay. The essentials:
as §1

In assay [4] the target is T3, Toll-like receptor 9 (Mus musculus) (UniProt Q9EQU3).
T3 sequence (whole entry): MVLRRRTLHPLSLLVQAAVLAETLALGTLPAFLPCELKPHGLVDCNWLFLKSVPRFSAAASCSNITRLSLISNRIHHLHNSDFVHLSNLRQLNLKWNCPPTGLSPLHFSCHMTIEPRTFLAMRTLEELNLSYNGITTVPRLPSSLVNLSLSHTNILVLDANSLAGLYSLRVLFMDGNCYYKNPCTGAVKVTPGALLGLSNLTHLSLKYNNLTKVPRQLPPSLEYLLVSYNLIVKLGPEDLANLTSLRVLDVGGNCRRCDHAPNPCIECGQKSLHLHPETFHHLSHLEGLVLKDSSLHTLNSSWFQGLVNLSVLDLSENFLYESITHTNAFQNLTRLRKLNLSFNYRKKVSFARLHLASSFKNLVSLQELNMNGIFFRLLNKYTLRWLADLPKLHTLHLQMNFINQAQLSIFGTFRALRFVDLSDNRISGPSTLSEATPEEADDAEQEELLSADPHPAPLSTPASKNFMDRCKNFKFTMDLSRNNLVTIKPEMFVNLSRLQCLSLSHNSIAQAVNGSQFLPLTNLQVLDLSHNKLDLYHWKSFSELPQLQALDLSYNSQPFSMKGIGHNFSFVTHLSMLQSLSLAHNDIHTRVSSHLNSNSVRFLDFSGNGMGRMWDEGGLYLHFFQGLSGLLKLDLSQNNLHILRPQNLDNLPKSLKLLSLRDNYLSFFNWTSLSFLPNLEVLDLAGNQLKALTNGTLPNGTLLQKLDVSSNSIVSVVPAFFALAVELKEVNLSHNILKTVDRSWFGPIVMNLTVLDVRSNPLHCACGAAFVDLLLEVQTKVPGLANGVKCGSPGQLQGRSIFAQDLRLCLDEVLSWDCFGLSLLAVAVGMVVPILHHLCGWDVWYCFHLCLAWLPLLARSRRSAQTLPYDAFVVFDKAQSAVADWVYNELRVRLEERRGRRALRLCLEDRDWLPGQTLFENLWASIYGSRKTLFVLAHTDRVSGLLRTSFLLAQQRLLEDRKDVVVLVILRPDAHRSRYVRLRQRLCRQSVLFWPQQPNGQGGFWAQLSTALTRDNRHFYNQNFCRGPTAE
As to the kind of experiment: Inhibition of TLR9 in BALB/c mouse BMDM assessed as downregulation of CpG-stimulated IL-12p40 level at 5 ug/ml preincubated for 18 hrs followed by CpG challenge measured after 24 hrs by ELISA relative to control. In outline: as §1

In assay [5] the target is T3, Toll-like receptor 9 (Mus musculus). The experiment in a line: Inhibition of TLR9 in BALB/c mouse BMDM assessed as downregulation of CpG-stimulated IL-6 level at 5 ug/ml preincubated for 18 hrs followed by CpG challenge measured after 24 hrs by ELISA relative to control. The essentials:
as §1

For assay [6], the target named is T1, Toll-like receptor 4 (Mus musculus). The experiment in a line: Inhibition of TLR4 in BALB/c mouse BMDM assessed as downregulation of LPS-stimulated IL-6 level at 5 ug/ml preincubated for 18 hrs followed by LPS challenge measured after 24 hrs by ELISA relative to control. In outline: as §1

Activity calls are given as the source filed them. How the calls were made is not given here.

As for `O=S(=O)(CCNCCCO)c1ccccc1`, the inhibition entry (in assay [1]; at TLR2/TLR6 (Mus musculus) [2]; in assay [4]; in assay [5]; in assay [6]) was “inactive” throughout. The inhibition entry on TLR2/TLR6 (Mus musculus) [3] is “Active”.
As to `CN(C)CCN(C)CCS(=O)(=O)Nc1ccc(F)cc1`, in assay [1], the inhibition result was “Active”. Besides, the inhibition entry (on TLR2/TLR6 (Mus musculus) [2]; at TLR2/TLR6 (Mus musculus) [3]; in assay [4]; in assay [5]; in assay [6]) was “inactive” throughout.
For `Cc1ccc(CS(=O)(=O)CCC[N+](C)(C)C)cc1`, the inhibition result (in assay [1]; at TLR2/TLR6 (Mus musculus) [2]; at TLR2/TLR6 (Mus musculus) [3]; in assay [4]; in assay [5]; in assay [6]) was “inactive” each time.
For the compound `O=S(=O)(CCCN1CCCC1)Cc1ccc(Br)cc1`, the inhibition entry (in assay [1]; at TLR2/TLR6 (Mus musculus) [2]; on TLR2/TLR6 (Mus musculus) [3]; in assay [4]; in assay [5]; in assay [6]) was “inactive” each time.
For `O=[N+]([O-])c1ccc(CNS(=O)(=O)CCN2CCOCC2)cc1`, the inhibition result (in assay [1]; on TLR2/TLR6 (Mus musculus) [2]; on TLR2/TLR6 (Mus musculus) [3]; in assay [4]; in assay [5]; in assay [6]) was “inactive” each time.
Consider `Cc1ccc(CS(=O)(=O)NCCN2CCCC2)cc1`, for which the inhibition entry (in assay [1]; at TLR2/TLR6 (Mus musculus) [2]; at TLR2/TLR6 (Mus musculus) [3]; in assay [4]; in assay [5]; in assay [6]) was “inactive” each time.
Turning to `Cc1ccc(CS(=O)(=O)CCN2CCCC2)cc1`, the inhibition entry (in assay [1]; at TLR2/TLR6 (Mus musculus) [2]; at TLR2/TLR6 (Mus musculus) [3]; in assay [6]) was “Active” in each case. For the same compound, the inhibition entry in assay [4] and in assay [5] was “inactive” in each case.
Consider `CN(C)CCCNS(=O)(=O)Cc1ccc(Br)cc1`, for which the inhibition result (in assay [1]; at TLR2/TLR6 (Mus musculus) [2]; at TLR2/TLR6 (Mus musculus) [3]; in assay [4]; in assay [5]; in assay [6]) was “inactive” in each case.
As to `CN(C)CCNC(=O)Cc1ccccc1`, the inhibition result in assay [1] and in assay [5] was “Active” each time. Also, the inhibition entry (on TLR2/TLR6 (Mus musculus) [2]; on TLR2/TLR6 (Mus musculus) [3]; in assay [4]; in assay [6]) was “inactive” throughout.
Turning to `CN(C)CCCNS(=O)(=O)Cc1ccc(F)cc1`, the inhibition result (in assay [1]; on TLR2/TLR6 (Mus musculus) [2]; on TLR2/TLR6 (Mus musculus) [3]; in assay [4]; in assay [5]; in assay [6]) was “inactive” in each case.
As to `COc1ccc2c(CS(=O)(=O)NCCN3CCOCC3)cc(=O)oc2c1`, the inhibition result (in assay [1]; on TLR2/TLR6 (Mus musculus) [3]) was “Active” in each case. Moreover, the inhibition entry (at TLR2/TLR6 (Mus musculus) [2]; in assay [4]; in assay [5]; in assay [6]) was “inactive” each time.
With `O=[N+]([O-])c1ccc(CS(=O)(=O)NCCN2CCOCC2)cc1`, the inhibition entry (in assay [1]; at TLR2/TLR6 (Mus musculus) [2]; at TLR2/TLR6 (Mus musculus) [3]; in assay [4]; in assay [5]; in assay [6]) was “inactive” in each case.
On to `COc1cccc(C(=O)NCCCN(C)C)c1`, for which the inhibition result in assay [1] and in assay [5] was “Active” throughout. Further, the inhibition entry (on TLR2/TLR6 (Mus musculus) [2]; at TLR2/TLR6 (Mus musculus) [3]; in assay [4]; in assay [6]) was “inactive” in each case.
On to `CN(C)CCCS(=O)(=O)Cc1ccc(Br)cc1`, for which the inhibition entry (in assay [1]; at TLR2/TLR6 (Mus musculus) [2]; on TLR2/TLR6 (Mus musculus) [3]; in assay [4]; in assay [5]) was “inactive” throughout. The inhibition result in assay [6] is “Active”.
In the case of `Cc1ccc(CS(=O)(=O)NCCN2CCOCC2)cc1`, the inhibition entry (in assay [1]; on TLR2/TLR6 (Mus musculus) [2]; on TLR2/TLR6 (Mus musculus) [3]; in assay [4]; in assay [5]; in assay [6]) was “inactive” throughout.
Take `CN(C)CCS(=O)(=O)Cc1cccc(F)c1`: the inhibition entry (in assay [1]; at TLR2/TLR6 (Mus musculus) [2]; on TLR2/TLR6 (Mus musculus) [3]; in assay [4]; in assay [5]; in assay [6]) was “inactive” each time.
`CN(C)CCCOP(=O)(O)Oc1ccc(NC(=O)OC(C)(C)C)cc1`: the inhibition result (in assay [1]; at TLR2/TLR6 (Mus musculus) [2]; at TLR2/TLR6 (Mus musculus) [3]; in assay [4]; in assay [5]; in assay [6]) was “inactive” throughout.
Regarding `CN(C)CCS(=O)(=O)NCc1ccc(F)cc1`, the inhibition entry (in assay [1]; on TLR2/TLR6 (Mus musculus) [2]; on TLR2/TLR6 (Mus musculus) [3]; in assay [5]; in assay [6]) was “inactive” in each case. Moreover, the inhibition entry in assay [4] was “Active”.
